≈ marks a conversion by molar mass, not a printed value. Calls of active or inactive are those of the source. No cut-off for these calls is given here.
Legend:
Cryptococcus neoformans [1] = assay: Antimicrobial activity against Cryptococcus neoformans ATCC 90122 after 24 hrs by broth microdilution assay in presence of 25% human serum; type: functional; settings: ATCC 90112, 24 h, in the assay text read “ATCC 90112” for “ATCC 90122”
Procedure, shortened: (§1)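 For yeasts, NCCLS broth microdilution was run in medium supplemented with 25% heat-inactivated, filter-sterilized normal human serum. Compounds were reconstituted in sterile DMSO and diluted in medium just before the assay. MIC was the lowest concentration giving optically clear wells.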

Candida albicans [2] = assay: Antimicrobial activity against Candida albicans ATCC 90028 after 48 hrs by broth microdilution assay in presence of 25% human serum; type: functional; settings: ATCC 90028, 48 h; procedure, shortened: as §1
Staphylococcus aureus [3] = assay: Antimicrobial activity against Staphylococcus aureus ATCC 29213 after 24 hrs by broth microdilution assay in presence of 25% human serum; type: functional; settings: ATCC 29213, 24 h
Procedure, shortened: (§2)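 Bacteria were tested by NCCLS broth microdilution in medium containing 25% heat-inactivated, filter-sterilized normal human serum. Compounds were dissolved in sterile DMSO and diluted in medium immediately before use. MIC was the lowest concentration with no visible growth (optically clear). Assays were repeated on separate days.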

Streptococcus pneumoniae [4] = assay: Antimicrobial activity against Streptococcus pneumoniae ATCC 6303 after 24 hrs by broth microdilution assay in presence of 25% human serum; type: functional; settings: ATCC 6303, 24 h; procedure, shortened: as §2
Enterococcus faecalis [5] = assay: Antimicrobial activity against Enterococcus faecalis ATCC 29212 after 24 hrs by broth microdilution assay in presence of 25% human serum; type: functional; settings: ATCC 29212, 24 h; procedure, shortened: as §2
Micrococcus luteus [6] = assay: Antimicrobial activity against Micrococcus luteus Presque Isle 456 after 24 hrs by broth microdilution assay in presence of 25% human serum; type: functional; procedure, shortened: as §2
Escherichia coli [7] = assay: Antimicrobial activity against Escherichia coli ATCC 25922 after 24 hrs by broth microdilution assay in presence of 25% human serum; type: functional; settings: ATCC 25922, 24 h; procedure, shortened: as §2
Enterobacter cloacae [8] = assay: Antimicrobial activity against Enterobacter cloacae ATCC 13047 after 24 hrs by broth microdilution assay in presence of 25% human serum; type: functional; settings: ATCC 13047, 24 h; procedure, shortened: as §2
[9] = test system: Stenotrophomonas maltophilia; assay: Antimicrobial activity against Stenotrophomonas maltophilia ATCC 13637 after 24 hrs by broth microdilution assay in presence of 25% human serum; type: functional; settings: ATCC 13637, 24 h; procedure, shortened: as §2
Neisseria gonorrhoeae [10] = assay: Antimicrobial activity against Neisseria gonorrhoeae ATCC 49226 after 24 hrs by broth microdilution assay in presence of 25% human serum; type: functional; settings: ATCC 49226, 24 h; procedure, shortened: as §2
Cryptococcus neoformans [11] = assay: Antimicrobial activity against fluconazole-resistant Cryptococcus neoformans after 48 hrs by broth microdilution assay in presence of 25% human serum; type: functional
Nakaseomyces glabratus = assay: Antimicrobial activity against Candida glabrata after 48 hrs by broth microdilution assay in presence of 25% human serum; type: functional; procedure, shortened: as §1
Staphylococcus aureus [12] = assay: Antimicrobial activity against methicillin-resistant Staphylococcus aureus after 24 hrs by broth microdilution assay in presence of 25% human serum; type: functional
Procedure, shortened: as §2, with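 “Bacterial” for “Bacteria were tested by”, “microdilution run” for “microdilution”, “with” for “containing”, “taken up” for “dissolved”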

[13] = test system: Staphylococcus epidermidis; assay: Antimicrobial activity against Staphylococcus epidermidis ATCC 49461 after 24 hrs by broth microdilution assay in presence of 25% human serum; type: functional; settings: ATCC 49461, 24 h; procedure, shortened: as §2
Streptococcus pneumoniae [14] = assay: Antimicrobial activity against penicillin-resistant Streptococcus pneumoniae after 24 hrs by broth microdilution assay in presence of 25% human serum; type: functional
Procedure, shortened: as §2, with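 “Bacterial” for “Bacteria were tested by”, “microdilution run” for “microdilution”, “with” for “containing”, “taken up” for “dissolved”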

Streptococcus pyogenes = assay: Antimicrobial activity against penicillin-resistant Streptococcus pyogenes after 24 hrs by broth microdilution assay in presence of 25% human serum; type: functional
Procedure, shortened: as §2, with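 “Bacterial” for “Bacteria were tested by”, “microdilution run” for “microdilution”, “with” for “containing”, “taken up” for “dissolved”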

Enterococcus faecium = assay: Antimicrobial activity against vancomycin-resistant Enterococcus faecium after 24 hrs by broth microdilution assay in presence of 25% human serum; type: functional
Procedure, shortened: as §2, with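 “Bacterial” for “Bacteria were tested by”, “microdilution run” for “microdilution”, “with” for “containing”, “taken up” for “dissolved”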

Rhodococcus sp. = assay: Antimicrobial activity against Rhodococcus sp. after 24 hrs by broth microdilution assay in presence of 25% human serum; type: functional; settings: Rhodococcus sp. (in: high G+C Gram-positive bacteria); procedure, shortened: as §2
MCF7 = assay: Cytotoxicity against human MCF7 cells after 48 hrs by SRB assay; type: functional; settings: MCF7, 48 h
P388 = assay: Cytotoxicity against mouse P388 cells; type: functional; settings: read-out: ED50 (the source's name)
BXPC-3 = assay: Cytotoxicity against human BxPC3 cells after 48 hrs by SRB assay; type: functional; settings: BXPC-3, 48 h
SF-268 = assay: Cytotoxicity against human SF268 cells after 48 hrs by SRB assay; type: functional; settings: SF-268, 48 h
NCI-H460 = assay: Cytotoxicity against human NCI-H460 cells after 48 hrs by SRB assay; type: functional; settings: NCI-H460, 48 h
KM-20L2 = assay: Cytotoxicity against human KM20L2 cells after 48 hrs by SRB assay; type: functional; settings: KM-20L2, 48 h
DU-145 = assay: Cytotoxicity against human DU145 cells after 48 hrs by SRB assay; type: functional; settings: DU-145, 48 h
Cryptococcus neoformans [15] = assay: Antimicrobial activity against Cryptococcus neoformans ATCC 90122 after 24 hrs by broth microdilution assay; type: functional; settings: ATCC 90112, 24 h, in the assay text read “ATCC 90112” for “ATCC 90122”
Procedure, shortened: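 Yeasts were tested by NCCLS broth microdilution. Compounds were dissolved in a small volume of sterile DMSO and diluted in the appropriate medium immediately before testing. MIC was the lowest concentration inhibiting all visible growth (optically clear). Assays were repeated on separate days.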

Candida albicans [16] = assay: Antimicrobial activity against Candida albicans ATCC 90028 at 64 ug/mL after 48 hrs by broth microdilution assay; type: functional, organism-based
Staphylococcus aureus [17] = assay: Antimicrobial activity against Staphylococcus aureus ATCC 29213 after 24 hrs by broth microdilution assay; type: functional; settings: ATCC 29213, 24 h
Procedure, shortened: (§3)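 Bacterial MICs were determined by NCCLS broth microdilution. Compounds were dissolved in a small volume of sterile DMSO and diluted in the appropriate medium just before testing. MIC was the lowest concentration giving no visible growth (optically clear). Assays were repeated on separate days.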

Streptococcus pneumoniae [18] = assay: Antimicrobial activity against Streptococcus pneumoniae ATCC 6303 after 24 hrs by broth microdilution assay; type: functional; settings: ATCC 6303, 24 h; procedure, shortened: as §3
Enterococcus faecalis [19] = assay: Antimicrobial activity against Enterococcus faecalis ATCC 29212 after 24 hrs by broth microdilution assay; type: functional; settings: ATCC 29212, 24 h; procedure, shortened: as §3
Micrococcus luteus [20] = assay: Antimicrobial activity against Micrococcus luteus Presque Isle 456 after 24 hrs by broth microdilution assay; type: functional; procedure, shortened: as §3
Escherichia coli [21] = assay: Antimicrobial activity against Escherichia coli ATCC 25922 at 64 ug/mL after 24 hrs by broth microdilution assay; type: functional, organism-based
Enterobacter cloacae [22] = assay: Antimicrobial activity against Enterobacter cloacae ATCC 13047 at 64 ug/mL after 24 hrs by broth microdilution assay; type: functional, organism-based
[23] = test system: Stenotrophomonas maltophilia; assay: Antimicrobial activity against Stenotrophomonas maltophilia ATCC 13637 at 64 ug/mL after 24 hrs by broth microdilution assay; type: functional, organism-based
Neisseria gonorrhoeae [24] = assay: Antimicrobial activity against Neisseria gonorrhoeae ATCC 49226 at 64 ug/mL after 24 hrs by broth microdilution assay; type: functional; settings: ATCC 49226, 24 h

## CO[C@H]1C[C@H]2C(C)(C)CCC[C@]2(C)c2ccc(O)c(C(C)C)c21 [NOOTKASTATIN 1]
Cryptococcus neoformans [1]
  MIC: > 64 µg/mL
Candida albicans [2]
  MIC: > 64 µg/mL
Staphylococcus aureus [3]
  MIC: > 64 µg/mL
Streptococcus pneumoniae [4]
  MIC: > 64 µg/mL
Enterococcus faecalis [5]
  MIC: > 64 µg/mL
Micrococcus luteus [6]
  MIC: > 64 µg/mL
Escherichia coli [7]
  MIC: > 64 µg/mL
Enterobacter cloacae [8]
  MIC: > 64 µg/mL
[9]
  MIC: > 64 µg/mL
Neisseria gonorrhoeae [10]
  MIC: > 64 µg/mL
Cryptococcus neoformans [11]
  MIC: > 64 µg/mL
Nakaseomyces glabratus
  MIC: > 64 µg/mL
Staphylococcus aureus [12]
  MIC: > 64 µg/mL
[13]
  MIC: > 64 µg/mL
Streptococcus pneumoniae [14]
  MIC: > 64 µg/mL
Streptococcus pyogenes
  MIC: > 64 µg/mL
Enterococcus faecium
  MIC: > 64 µg/mL
Rhodococcus sp.
  MIC: > 64 µg/mL
MCF7
  GI50: 2 µg/mL (≈ 6.32 µM)
P388
  EC50: 1.5 µg/mL (≈ 4.74 µM)
BXPC-3
  GI50: 2.1 µg/mL (≈ 6.64 µM)
SF-268
  GI50: 0.85 µg/mL (≈ 2.69 µM)
NCI-H460
  GI50: 0.75 µg/mL (≈ 2.37 µM)
KM-20L2
  GI50: 0.98 µg/mL (≈ 3.1 µM)
DU-145
  GI50: 1.1 µg/mL (≈ 3.48 µM)
Cryptococcus neoformans [15]
  MIC: 64 µg/mL (≈ 202 µM)
Candida albicans [16]
  Activity: inactive
Staphylococcus aureus [17]
  MBC: 32 µg/mL (≈ 101 µM)
  MIC: 8 µg/mL (≈ 25.3 µM)
Streptococcus pneumoniae [18]
  MBC: 64 µg/mL (≈ 202 µM)
  MIC: 64 µg/mL (≈ 202 µM)
Enterococcus faecalis [19]
  MBC: 16 µg/mL (≈ 50.6 µM)
  MIC: 4 µg/mL (≈ 12.6 µM)
Micrococcus luteus [20]
  MBC: 8 µg/mL (≈ 25.3 µM)
  MIC: 2 µg/mL (≈ 6.32 µM)
Escherichia coli [21]
  Activity: inactive
Enterobacter cloacae [22]
  Activity: inactive
[23]
  Activity: inactive
Neisseria gonorrhoeae [24]
  MBC: 4 µg/mL (≈ 12.6 µM)
  MIC: 2 µg/mL (≈ 6.32 µM)

— ChEMBL document CHEMBL1148220, “Antineoplastic agents. 529. Isolation and structure of nootkastatins 1 and 2 from the Alaskan yellow cedar Chamaecyparis nootkatensis” (2004)
